High-throughput results: PubChem, several laboratories
UHRF1 binding: human UHRF1 methylated DNA binding inhibitors. Q96T88. UHRF1 binding to methylated oligo, TR-FRET. inhibition, % at 4.4 µM. 370,000 compounds, 0.75% hits; in the data active = inhibition above about 21%;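 also: UHRF1 SRA domain binding a hemimethylated CpG hairpin DNA probe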
MBD2 DNA inh: inhibitors of human MBD2 binding to methylated oligonucleotide; Q9UBB5; TR-FRET; inhibition, % at 4.4 µM; 370,000 compounds, 0.31% hits; in the data active = inhibition above about 13%
Target sequence (Q9UBB5 whole entry, looked up): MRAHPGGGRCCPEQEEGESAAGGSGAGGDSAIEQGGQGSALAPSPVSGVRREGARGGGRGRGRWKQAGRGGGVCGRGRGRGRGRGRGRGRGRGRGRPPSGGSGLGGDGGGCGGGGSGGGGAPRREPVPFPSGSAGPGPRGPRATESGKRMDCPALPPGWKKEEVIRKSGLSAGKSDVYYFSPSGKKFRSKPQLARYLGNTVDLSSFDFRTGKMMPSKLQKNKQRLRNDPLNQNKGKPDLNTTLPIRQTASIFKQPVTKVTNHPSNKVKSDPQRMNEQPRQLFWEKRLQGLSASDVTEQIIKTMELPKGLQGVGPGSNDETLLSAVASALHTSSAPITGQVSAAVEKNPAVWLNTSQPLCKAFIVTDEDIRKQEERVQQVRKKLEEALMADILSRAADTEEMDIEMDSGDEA
CASP6 VEID inh: blocks human caspase-6 cleavage activity | purified caspase-6, Z-VEID-R110 cleavage fluorescence | inhibition, % at 12.5 µM | 350,000 compounds, 0.53% hits;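 active = mean inhibition across replicates at least about 35%, with every replicate also reaching that limit, limit read from the data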
TDP2 absorb: blocks human TDP2 phosphodiesterase activity. 370,000 compounds, 0.34% hits. recombinant TDP2, T5PNP hydrolysis, p-nitrophenol absorbance 415 nm. inhibition, % at 12.8 µM. O95551;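 active = inhibition above the mean of all tested compounds plus 3 SD, set per campaign, cut at about 25% in these data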
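Incubation: 2 h at 37 °C; Test system: recombinant human TDP2; Quantity: enzyme 120 nM; Read-out basis: percent inhibition; Medium: 50 mM Tris-HCl pH 7.5 with Mg2+, KCl, DTT, BSA; Repeats: single replicate; Compound: 12.8 µM single point, 1% DMSO; Signal: epi absorbance; Reagent: 5 mM T5PNP chromogenic substrate; Benchmarks: no-enzyme high, DMSO-plus-enzyme low.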
NSD2 inh: blocks human histone methyltransferase NSD2. 310,000 compounds, 0.54% hits. O96028. NSD2 peptide methylation, AlphaScreen, 120 min. inhibition, % at 12.5 µM; in the data active = inhibition above about 50%
LEDGF integ inh: blocks HIV-1 LEDGF/p75-dependent DNA integration. 370,000 compounds, 0.64% hits. AID 743269. inhibition, % at 3.7 µM. TR-FRET IN-LEDGF/p75 DNA integration, Eu/Cy5;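 active = inhibition above the screen-wide mean plus 3 SD, cut at about 13% in these data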;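 also: signal is the Cy5 over europium emission ratio at 671 and 618 nm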
IN multimer up: activates HIV-1 integrase multimerization in LEDGF counter-screen | shares compounds with LEDGF integ inh | TR-FRET HIV-1 integrase multimerization, biochemical | activation, % at 7.7 µM | 2,000 compounds, 17% hits; in the data active = activation above about 8.9%
TRFRET interf: TR-FRET optical interference, LEDGF/p75 integration counter-screen; shares compounds with LEDGF integ inh; TR-FRET optical interference counterscreen, HIV-1 IN multimerization; inhibition, % at 7.7 µM; 2,000 tested, under 10 active;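 active = inhibition above the mean over all tested compounds plus 3 SD, which no compound reached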
IN-LEDGF confirm: confirmation of HIV-1 LEDGF/p75-dependent integration inhibitors | shares compounds with LEDGF integ inh | TR-FRET LEDGF/p75-dependent HIV-1 integration, biochemical | inhibition, % at 3.7 µM | 2,000 compounds, 36% hits | AID 1053136; in the data active = inhibition above about 14%
Each line names hits and unclear results; the compound was inactive in the other large screens (follow-up assays come after a bar, where shown). Rows were chosen to be rich in hits. Some 1.9% of all compounds tested hit in one or more screens of this group.

O=C(C[C@@H]1CC[C@H](NC(=O)C2CCOCC2)[C@@H](CO)O1)Nc1nccs1	none (no result: UHRF1 binding, MBD2 DNA inh, TDP2 absorb, NSD2 inh, LEDGF integ inh)
COc1ccc(S(=O)(=O)N(C)C[C@@H]2OCCCC[C@H](C)Oc3ccc(NC(=O)NC(C)C)cc3C(=O)N([C@@H](C)CO)C[C@H]2C)cc1	none (no result: UHRF1 binding, MBD2 DNA inh, TDP2 absorb, NSD2 inh, LEDGF integ inh)
Cc1ccc(N2C(=O)N(CC(=O)Nc3cccc(C)c3C)C(=O)C2C)cc1 (configuration not stated)	LEDGF integ inh 15 | IN multimer up inactive | TRFRET interf inactive | IN-LEDGF confirm inactive
COCCn1c(C)cc(C(=O)CSc2nnc3ccccn23)c1C	LEDGF integ inh 15 (no result: NSD2 inh) | IN multimer up inactive | TRFRET interf inactive | IN-LEDGF confirm 33
COc1ccccc1/C=C\C(=O)NCC(=O)N/N=C/c1ccc(O)cc1O	LEDGF integ inh 16 (no result: NSD2 inh) | IN multimer up inactive | TRFRET interf inactive | IN-LEDGF confirm inactive
CCc1cccc(NC(=O)CCCCCC2NC(=O)NC2C)c1 (configuration not stated)	LEDGF integ inh 77 (no result: NSD2 inh) | IN multimer up inactive | TRFRET interf inactive | IN-LEDGF confirm 92
CN(C)C(=O)C[C@@H]1CC[C@H]2[C@H](COc3ccc(NC(=O)c4ccc(F)cc4)cc3C(=O)N2C)O1	none (no result: UHRF1 binding, MBD2 DNA inh, TDP2 absorb, NSD2 inh, LEDGF integ inh)
CC(C)(C)OC(=O)N/N=C/c1cccn1-c1ccc([N+](=O)[O-])cc1	LEDGF integ inh 14 | IN multimer up inactive | TRFRET interf inactive | IN-LEDGF confirm inactive
C[C@@H]1CN([C@H](C)CO)C(=O)c2cc(NS(=O)(=O)c3cn(C)cn3)ccc2O[C@H]1CN(C)S(=O)(=O)c1cccs1	none (no result: UHRF1 binding, MBD2 DNA inh, TDP2 absorb, NSD2 inh, LEDGF integ inh)
COC(=O)C1=C(C)N(Cc2ccco2)C(=O)C1	LEDGF integ inh 29 (no result: CASP6 VEID inh) | IN multimer up inactive | TRFRET interf inactive | IN-LEDGF confirm 31
Cc1cccnc1NC(=O)C1CCN(S(=O)(=O)c2c(C)noc2/C=C/c2ccco2)CC1	LEDGF integ inh 24 (no result: CASP6 VEID inh) | IN multimer up inactive | TRFRET interf inactive | IN-LEDGF confirm inactive
O=C(CN1CCCCC1)NNc1nc(-c2ccccc2)c2cc(Br)ccc2n1	LEDGF integ inh 19.1 | IN multimer up inactive | TRFRET interf inactive | IN-LEDGF confirm inactive
COc1cc2c3nnc(-c4ccc(F)cc4)c-3cn(Cc3ccccc3)c2cc1OC	LEDGF integ inh 31 (no result: NSD2 inh) | IN multimer up inactive | TRFRET interf inactive | IN-LEDGF confirm inactive
CC(CC(=O)O)Nc1ccccc1O (configuration not stated)	LEDGF integ inh 35.0 | IN multimer up inactive | TRFRET interf inactive | IN-LEDGF confirm inactive
O=[N+]([O-])c1ccc2nc(NS(=O)(=O)c3ccccc3[N+](=O)[O-])sc2c1	none
FC(F)(F)c1ccc(Cl)c(-n2c(-c3ccco3)n[nH]c2=S)c1	none
CCCCCCSc1ccc([C@H]2N[C@@](CC(C)C)(C(=O)OC)[C@H]3C(=O)N(CC)C(=O)[C@@H]23)cc1	none (no result: NSD2 inh)
COc1ccc(S(=O)(=O)N2CCOCC2)cc1NC(=O)CSc1n[nH]c(=O)n1C1CC1	LEDGF integ inh 71 | IN multimer up inactive | TRFRET interf inactive | IN-LEDGF confirm inactive
CO[C@@H]1CN(C)C(=O)c2cc(NC(=O)C3CC3)ccc2OC[C@@H](C)N(C)C[C@@H]1C	none (no result: UHRF1 binding, MBD2 DNA inh, TDP2 absorb, NSD2 inh, LEDGF integ inh)
CC(=O)Nc1cccc(/C(C)=N/NC(=O)c2ccc(O)cc2)c1	none
COc1ccc2ncccc2c1Cc1c(OC)ccc2ncccc12	none
C[C@H]1CN([C@@H](C)CO)C(=O)c2cccc(NC(=O)C3CCOCC3)c2O[C@H]1CN(C)C(=O)Nc1cccc2ccccc12	none (no result: UHRF1 binding, MBD2 DNA inh, TDP2 absorb, NSD2 inh, LEDGF integ inh)
CC(Cc1ccccc1)NC(=O)CN1C(=O)c2ccccc2S1(=O)=O (configuration not stated)	LEDGF integ inh 82.1 | IN multimer up inactive | TRFRET interf inactive | IN-LEDGF confirm inactive
